Screening data as filed in PubChem BioAssay.
CHOP UPR activ – activators of apoptotic arm of unfolded protein response (CHOP) | activation, % at 10 µM | AID 449763 | actives 0.34% (n = 330,000) | CHO-CHOP luciferase reporter, UPR activation, luminescence; percent of tunicamycin response over DMSO baseline;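 active = at 10 µM dose, activation of 40% or more, normalized to positive control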
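Dosing – one dose, 10 µM in 0.5% DMSO · System – CHO-CHOP cells, stable luciferase reporter of PERK-eIF2a-CHOP signalling · Input – 500 cells/well · Control set – tunicamycin 10 µg/mL final as positive, DMSO-only wells as negative · Timing – 6 h compound treatment, 37 °C · Measure – % activation vs tunicamycin · Technique – luminescence read with Steady-Glo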
CHOP inhibitor – blocks CHOP induction under ER stress. CHO-K1 CHOP-promoter luciferase, tunicamycin-induced, 15-18 h. inhibition, % at 10 µM. actives 3.8% (n = 220,000);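 active = compounds that reduced the stress-induced luciferase reporter signal by more than about 70% of percent inhibition, limit read from the data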
XBP1 UPR activ – activators of adaptive arm of unfolded protein response (XBP1). CHO-XBP1 luciferase reporter, IRE1-XBP1 UPR activation, luminescence; percent of tunicamycin response, DMSO as zero. activation, % at 20 µM. actives 0.33% (n = 330,000);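 active = versus positive control, 20 µM dose yields 30% or more activation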
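Material: IRE1-XBP1 luciferase reporter CHO line / Quantity: one thousand reporter cells per well / Buffer or medium: F12 with 10% serum / Compound: 20 µM single concentration, DMSO 1% / Times: 6 h treatment, 37 °C / Detection: Steady-Glo luciferase glow luminescence, 10 min after reagent addition / Benchmarks: tunicamycin high, DMSO low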
Jurkat NFkB inh – lowers PMA/ionomycin-induced NF-kB signal in Jurkat cells. PMA/ionomycin-induced NF-kB luciferase reporter, luminescence. inhibition, % at 4 µM. actives 0.53% (n = 330,000); in the data active = inhibition above about 50%
697 NFkB inh – inhibitors of the PMA/ionomycin-induced NF-kB reporter in 697 B cells; 697 B-cell NF-kB luciferase reporter, 16 h; inhibition, % at 4 µM; actives 0.33% (n = 330,000); AID 435022; in the data active = inhibition above about 35%
CHOP UPR conf – confirmation of apoptotic unfolded protein response (CHOP) activators. activation, % at 10 µM. CHO-CHOP cells, CHOP-luciferase reporter luminescence; percent of tunicamycin response, DMSO as zero. shares compounds with CHOP UPR activ. actives 64% (n = 1,000); in the data active = activation above about 33%
Each line names hits and unclear results; the compound was inactive in the other large screens (follow-up assays come after a bar, where shown). This excerpt belongs to a sample that is enriched for hits.

CCN(CC)S(=O)(=O)c1cccc(NC(=O)CN(C)Cc2cccc(OC)c2)c1	none
CC1=CC(=O)C(C(C)C)=C/C1=N/OC(=O)c1cccc([N+](=O)[O-])c1	CHOP UPR activ 73 | CHOP UPR conf 48
Cc1c(C(=O)NCc2ccc3c(c2)OCO3)oc2ccc(S(=O)(=O)N3CCC(C)CC3)cc12	none
Cc1ccc(SC(=O)c2c(C)noc2-c2cc(C)on2)cc1	CHOP UPR activ 57 | CHOP UPR conf inactive
CCCCNC(=O)COC(=O)c1ccc(N(C)C)cc1	none
CCn1c(CSc2nc3ccccc3s2)nnc1SCC(=O)c1ccc(O)c(O)c1	CHOP UPR activ 47 | CHOP UPR conf inactive
COc1ccc(CC(=O)Nc2ccc(S(=O)(=O)N3CCC(C)CC3)cc2)c(OC)c1	none (no result: CHOP inhibitor)
Oc1ccc(/C=N/N=C/c2ccc(O)c(O)c2)cc1O	CHOP UPR activ 67 (no result: CHOP inhibitor) | CHOP UPR conf inactive
CC1=C/C(=N\OC(=O)/C=C/c2ccccc2)C(C)=CC1=O	CHOP UPR activ 107 | CHOP UPR conf 41
O=C(C#Cc1cccc([N+](=O)[O-])c1)c1ccccc1	CHOP UPR activ 134, CHOP inhibitor 108 | CHOP UPR conf 188
COC(=O)c1cc(OC)c(OC)cc1NC(=O)c1ccccc1	none
O=c1[nH]c(=O)n(Cc2ccco2)c2c1C(C(F)(F)F)(C(F)(F)F)N=C(C1CCCCC1)N2	none
O=C(Nc1nc2ccccc2s1)c1ccc([N+](=O)[O-])o1	CHOP UPR activ 73 (no result: CHOP inhibitor) | CHOP UPR conf inactive
COc1ccc(OC)c(CNC(=O)C2CCC(=O)N(CCCN3CCCC3=O)C2)c1 (centres undefined)	none (no result: CHOP inhibitor)
Cc1ccc(Sc2c([N+](=O)[O-])c(=O)n(C)c3ccccc23)cc1	CHOP UPR activ 101 (no result: CHOP inhibitor) | CHOP UPR conf 99
COc1ccccc1NS(=O)(=O)c1cc(NC(=O)Nc2ccc(Cl)cc2Cl)ccc1N1CCCCC1	none
CSc1ccc(Cl)c(C(=O)N2CCN(c3ncccn3)CC2)c1	none (no result: CHOP inhibitor)
O=C(Nc1ccc2ccccc2n1)c1ccc(Cl)cc1	none (no result: CHOP inhibitor)
O=[N+]([O-])c1ccc(/C=C/c2ccc3cccc(O)c3n2)cc1	none (no result: CHOP inhibitor)
S=c1nccc(-c2ccc3c(c2)CCO3)[nH]1	none
CN1CCN(c2ccc(NC(=O)c3ccc([N+](=O)[O-])o3)cc2Cl)CC1	CHOP UPR activ 99 (no result: CHOP inhibitor) | CHOP UPR conf 59
COc1cc(OC)c(NC2=CC(=O)C(=O)c3ccccc32)cc1Cl	CHOP UPR activ 53 (no result: CHOP inhibitor) | CHOP UPR conf inactive
Cc1ccc(S(=O)(=O)N(Cc2ccccc2F)C(=O)N2CCN(C)CC2)cc1	none (no result: CHOP inhibitor)
Cc1ccc(-c2nn3c(C)nnc3c3ccccc23)cc1S(=O)(=O)NCCO	none
CSc1ccccc1NC(=O)CN(C)C(=O)COc1cccc2cccnc12	CHOP UPR activ 48 (no result: CHOP inhibitor) | CHOP UPR conf inactive
CCCCn1c(Nc2ccccc2)nc2ccccc21	none
c1ccc(N2CCN(c3nc(-c4ccccn4)nc4ccccc34)CC2)cc1	CHOP UPR activ 97 | CHOP UPR conf inactive
CN1CCN(Cc2cc(COCc3ccccc3)c3cccnc3c2O)CC1	CHOP UPR activ 131 (no result: CHOP inhibitor) | CHOP UPR conf 54
CS(=O)(=O)N1CCN(C(=O)Cc2ccc(Br)cc2)CC1	none (no result: CHOP inhibitor)
CSc1ccc(CN2CCCN(C)CC2)cc1	none (no result: CHOP inhibitor)
COc1ccc(CCN2CC(C(=O)N(C)CC(=O)Nc3cccc(F)c3)CC2=O)cc1OC (centres undefined)	none (no result: CHOP inhibitor)
Oc1ccc(CN2CCN(Cc3ccccc3)CC2)c2cccnc12	CHOP UPR activ 71 | CHOP UPR conf 94
O=C1Nc2ccccc2/C1=C\C(=O)c1ccccc1	CHOP UPR activ 98 (no result: CHOP inhibitor) | CHOP UPR conf 237
O=C(O)/C=C/C(=O)c1ccc2c(c1)CCc1ccccc1-2	CHOP UPR activ 126 (no result: CHOP inhibitor) | CHOP UPR conf inactive
CC(=O)OCCCNc1cc(Sc2ccc(C)cc2)c2nonc2c1[N+](=O)[O-]	CHOP UPR activ 149, CHOP inhibitor 109 | CHOP UPR conf inactive
Cc1ccc(C2=NN(C(=O)CCl)C(c3cccs3)C2)o1 (centres undefined)	CHOP UPR activ 41, CHOP inhibitor 84 | CHOP UPR conf inactive
COC(=O)c1ccc(NC(=O)c2nc(S(=O)(=O)Cc3cccc(C)c3)ncc2Cl)cc1	CHOP UPR activ 95 (no result: CHOP inhibitor) | CHOP UPR conf inactive
O=C(CN1CCN(c2ccccc2F)CC1)c1ccc(O)c(O)c1	CHOP UPR activ 108, XBP1 UPR activ 49 (no result: CHOP inhibitor) | CHOP UPR conf 41
